# KCNQ1 inh: human KCNQ1 channel inhibition; B-score at 10 µM; actives 1.3% (n = 310,000); AID 2642; CHO-K1 KCNQ1, FluxOR thallium flux fluorescence; active compounds read high;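 active = compounds whose thallium flux B-score, printed positive for inhibition, exceeds three library SD while starting fluorescence stays within three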;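 also: channel opened by potassium depolarization with thallium stimulus after 20 min compound exposure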
# KCNK9 block: human KCNK9 channel inhibition; Q9NPC2; HEK293 KCNK9, FluxOR thallium flux fluorescence; active compounds read low; B-score at 10 µM; actives 1.2% (n = 310,000); AID 488922;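 active = ratio B-score over 3 SD below the library mean, with starting fluorescence within 5 SD of its mean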;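 also: negative B-score means less thallium flux so channel inhibition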
# hERG rescue: shields human hERG channel from block by proarrhythmic agents; Q12809; CHO-hERG, FluxOR thallium flux, dofetilide IC70 present; activation (rescue from dofetilide block), less the hit threshold, % at 10 µM; actives 0.51% (n = 310,000); AID 1511;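 active = activation above the mean of controls blocked by dofetilide plus 5 SD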;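 also: thallium influx through hERG after potassium depolarization seen as dye fluorescence rise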
# KCNQ1 pot: potentiators or activators of human KCNQ1 potassium channel | P51787 | CHO-K1 KCNQ1, thallium flux FluxOR fluorescence; active compounds read high | B-score at 10 µM | actives 0.35% (n = 310,000) | AID 2648;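 active = fluorescence ratio B-score, a plate-corrected score, at least three library SD, with initial intensity B-score within 5 SD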
#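 Test system: CHO-K1 cells stably expressing KCNQ1 / Medium: assay buffer / Also added: depolarizing K+/Tl+ stimulus, K2SO4 and Tl2SO4 each 12.5 mM in 5x stock / Incubation: 90 min dye loading and 20 min compound exposure, both at room temperature / Signal: thallium influx via FluxOR fluorescence, kinetic imaging / Evaluation: B score of baseline-normalized fluorescence ratio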
# KCNK3 inh: human KCNK3 channel inhibition, primary screen; CHO-KCNK3 thallium flux, FluxOR fluorescence; active compounds read low; B-score at 10 µM; actives 0.84% (n = 340,000); AID 602410;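 active = B-score under library mean minus 4 SD, starting fluorescence ratio at most library mean plus 5 SD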;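 also: more negative B-score means stronger inhibition of thallium flux through KCNK3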
# Target sequence (O14649 whole entry, looked up): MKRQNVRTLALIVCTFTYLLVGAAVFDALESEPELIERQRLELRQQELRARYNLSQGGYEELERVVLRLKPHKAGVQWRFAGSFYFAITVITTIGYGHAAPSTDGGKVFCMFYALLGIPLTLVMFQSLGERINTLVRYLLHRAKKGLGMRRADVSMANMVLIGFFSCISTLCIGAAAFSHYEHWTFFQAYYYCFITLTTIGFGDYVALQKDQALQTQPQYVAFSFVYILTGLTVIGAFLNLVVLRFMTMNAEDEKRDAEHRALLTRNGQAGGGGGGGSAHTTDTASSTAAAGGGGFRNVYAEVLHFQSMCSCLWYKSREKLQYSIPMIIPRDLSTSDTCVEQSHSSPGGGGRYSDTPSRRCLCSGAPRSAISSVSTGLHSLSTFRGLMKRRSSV
# KCNK9 block conf: human KCNK9 inhibitor confirmation; shares compounds with KCNK9 block; HEK293 KCNK9 cells, FluxOR thallium flux fluorescence; inhibition, % at 10 µM; actives 43% (n = 4,900); AID 492992;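 active = thallium signal inhibited by more than 5 SD of the compound-free buffer control wells, on both duplicate plates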;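 also: 0% = assay buffer control wells without compound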
# Kir21 sel: tests whether KCNK9 modulators also affect mouse Kir2.1; shares compounds with KCNK9 block; Kir2.1 cells, FluxOR thallium flux fluorescence; inhibition, % at 10 µM; actives 4% (n = 4,900); AID 492993;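 active = thallium signal drop more than 5 SD beyond the mean of the no-compound control wells, seen in both duplicate plates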;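 also: signal is fluorescence rise after thallium addition divided by baseline fluorescence; plate controls were assay buffer only for no effect and full block by chlorpromazine control for full effect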
# KCNK9 uninduced: second check of KCNK9 modulator effects in non-induced HEK293 cells. shares compounds with KCNK9 block. FluxOR thallium flux. inhibition, % at 10 µM. actives 40% (n = 4,900). AID 492997;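 active = thallium signal drop beyond 5 SD of the untreated control mean, on both duplicate plates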;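 also: plate controls were buffer only IC0 wells for no effect and SID17386958 at its maximal inhibitory level for full effect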
# * marks the source's active call; other numbers are inactive results; i = inactive; x = not tested or not shown. Most compounds without a hit are left out; they make up all but 3.1% or so of the library.
SMILES,KCNQ1 inh,KCNK9 block,hERG rescue,KCNQ1 pot,KCNK3 inh,KCNK9 block conf,Kir21 sel,KCNK9 uninduced
Cc1cc(-c2nnc(SCC(=O)Nc3ccccc3)n2C)no1,i,i,-3,i,i,x,x,x
COc1ccccc1OCCCOc1ccc([N+](=O)[O-])cc1Cl,i,i,-6,i,i,i,i,36%*
Cc1cc(Br)ccc1-n1[nH]c(C)c(C=Nc2cccc3nsnc23)c1=O,i,i,-6,i,i,i,i,i
COc1ccc(CNC(=O)CSCc2cnn(-c3ccccc3)c2-n2cccc2)cc1,i,i,-16,i,i,i,i,i
CCc1cc(C(=O)NNC(=S)Nc2cc(C)ccc2C)cs1,i,i,-3,i,i,x,x,x
CCOc1ccc(N(C)Cc2cc(=O)oc3ccc(OCC)cc23)cc1,i,-11*,-4,i,i,42%*,i,32%*
Cc1ccc(C(=O)N2N=C(c3ccccc3)CC2(O)C(F)(F)F)o1 (stereo not given),i,-11*,-13,i,i,55%*,i,32%*
O=C(COC(=O)C1CCN(c2ccc(C(F)(F)F)cn2)CC1)c1ccccc1,i,i,-7,i,i,i,i,i
Cc1cccc(NC(=S)NNC(=O)c2csc3c2CCCC3)c1,i,i,-9,i,i,x,x,x
Cc1ccc(C(C)C)c(OCC(O)CNC2CCCC2)c1 (stereo not given),i,i,-9,i,i,x,x,x
Cn1c(C(=O)N2CCCC(C(=O)NCCCSC3CCCCC3)C2)cc2sccc21 (stereo not given),i,i,-4,i,i,i,i,i
c1ccc(-c2nc(-c3nccc4ccccc34)oc2-c2ccccc2)cc1,i,i,-9,i,i,i,i,i
Cc1cccc(-n2ncc3c(N4CCCC4)ncnc32)c1,i,i,-12,i,i,x,x,x
CCn1ncc(/C=N\NC(=O)c2ccc3c(c2)c(C)c(C)n3Cc2ccccc2)c1C,i,-18*,0,i,i,60%*,i,30%*
Cc1ccc(OCC(O)Cn2c3ccccc3c3ccccc32)cc1 (stereo not given),i,i,-5,i,i,x,x,x
COC(=O)c1sc(NC(=O)c2oc3ccccc3c2C)nc1C,i,i,-2,i,i,x,x,x
Cc1ccc(NC(=S)N/N=C2/CCCCc3ccccc32)cc1,i,i,-5,8*,i,i,i,i
COC(=O)c1cc2sccc2n1Cc1nc(-c2ccc(Cl)cc2)oc1C,i,i,-2,i,i,x,x,x
CCOc1ccccc1N1CCN(Cc2ccc(Br)s2)CC1,i,i,-8,i,i,i,i,i
O=C(O)c1cc(-c2c[nH]c3ccccc23)nc2ccc3ccccc3c12,i,i,1,i,i,x,x,x
CCOC(=O)C1=C(CSc2nc(-c3ccccc3)ccc2C#N)OC(N)=C(C#N)C1c1ccccc1 (stereo not given),i,-13*,-12,i,i,47%*,i,38%*
Clc1nc(-c2ccccc2)ncc1Oc1ccccc1,i,i,-8,i,i,x,x,x
Cc1nn(-c2ccccc2)c(N)c1Sc1ccc([N+](=O)[O-])cc1,i,-13*,-16,i,i,73%*,i,34%*
Cc1ccnn1-c1ccc(C(=O)NCc2ccccc2CN2CCOCC2)cc1,x,x,x,x,i,x,x,x
COc1ccc(/C=C(/CC(=O)NCc2ccc(Cl)cc2)c2nc3ccccc3s2)cc1,i,-19*,-6,i,i,66%*,i,46%*
SMILES,KCNQ1 inh,KCNK9 block,hERG rescue,KCNQ1 pot,KCNK3 inh,KCNK9 block conf,Kir21 sel,KCNK9 uninduced
O=C(O)CN1C(=O)/C(=C\c2cn(-c3ccccc3)nc2-c2ccccc2)SC1=S,i,i,-13,i,i,i,i,i
O=C(NCCc1cccc(Cl)c1)c1ccc(Cl)c([N+](=O)[O-])c1,i,i,-15,i,i,i,i,i
COc1ccc(-c2[nH]ncc2/C=C(/C#N)C(=O)NC2CCCCCC2)cc1,i,i,-9,i,i,i,i,i
COc1nc2ccccc2nc1N1CCN(Cc2ccc3c(c2)OCO3)CC1,i,i,-14,i,i,x,x,x
Cc1cc2ccccc2n1CCNC(=O)c1ccccc1,i,-9.6*,-12,i,i,36%*,i,25%*
O=C(O)c1ccc(Cl)c(S(=O)(=O)N(Cc2ccccc2)c2ccc(Cl)cc2)c1,i,i,-16,i,i,i,i,i
CSc1ccc(C(=O)C2CCCN(Cc3cccc4nccnc34)C2)cc1 (stereo not given),i,i,-18,i,i,i,i,i
O=C(COC(=O)c1ccccc1)NCc1ccco1,i,i,-3,i,i,x,x,x
CC(C)(C(=O)c1ccccc1)/[N+]([O-])=C/c1ccccc1,i,i,-5,i,i,x,x,x
c1ccc2sc(SCSc3nc4ccccc4s3)nc2c1,i,-13*,-9,i,i,72%*,i,38%*
COc1ccc(C(=O)NCc2ccc(N3CCN(C(=O)OC(C)(C)C)CC3)cc2)cc1,i,i,1,i,i,i,i,i
Cc1ccc(C2CC2C(=O)NNC(=S)Nc2ccc(Cl)cc2)cc1 (stereo not given),10*,i,-16,i,i,i,i,i
C=CCN(C(=O)c1oc2c(Cl)cc(C)cc2c1C)C1CCS(=O)(=O)C1 (stereo not given),i,i,-7,i,i,i,i,i
COc1cc(Cl)cc2c1Sc1ccccc1/C2=C/CCN(C)C,i,i,-19,i,i,i,i,i
O=[N+]([O-])c1ccccc1SN(Cc1ccccc1)c1ccccn1,i,-8.6*,-6,i,i,40%*,i,44%*
O=C(/C=C/c1ccccc1)c1cc(Br)ccc(=O)c1O,i,i,12*,22*,i,i,i,i
CCCN(CC(=O)Nc1ccccc1OC)C(=O)CNC(=O)c1ccc(C)s1,x,x,x,x,i,x,x,x
O=C(COC(=O)CN1C(=O)NC2(CCCCC2)C1=O)Nc1cc(F)ccc1F,x,x,x,x,i,x,x,x
